Active and inactive are the calls of the source. The rule behind the calls is not given here.
Columns and labels:
Mus musculus [1] = assay: In vivo inhibition of B-Raf V600E mutant-mediated ERK1/2 phosphorylation in tumor of po dosed CD1 nu/nu mouse bearing B-Raf V600E mutant harboring human A375P-F11 cells administered as single dose by duplex ELISA; type: functional, organism-based
Method in brief: (§1)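 A375P-F11 xenografts in nude mice, oral gavage dosing in 0.5% HPMC/0.2% Tween-80 water pH 8.0. Tumors homogenized in Tris pH 7.5 lysis buffer with EDTA, EGTA, Triton X-100, SDS, phosphatase inhibitors, kept on ice; spun 14,000 rpm 15 min 4°C, flash frozen. Total and phospho-ERK1/2 measured by duplex electrochemiluminescent ELISA.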

Mus musculus [2] = assay: In vivo inhibition of B-Raf V600E mutant-mediated ERK1/2 phosphorylation in tumor of CD1 nu/nu mouse bearing B-Raf V600E mutant harboring human A375P-F11 cells at =< 30 mg/kg, po administered as a single dose measured after 24 hrs by duplex ELISA; type: functional, organism-based; parameters: dose 30 mg/kg; method in brief: as §1
Mus musculus [3] = assay: In vivo inhibition of B-Raf V600E mutant-mediated ERK1/2 phosphorylation in tumor of CD1 nu/nu mouse bearing B-Raf V600E mutant harboring human A375P-F11 cells at => 3 mg/kg, po administered as single dose measured after 2 to 6 hrs by duplex ELISA; type: functional; method in brief: as §1
Mus musculus [4] = assay: Toxicity in CD1 nu/nu mouse bearing B-Raf V600E mutant harboring human A375P-F11 cells assessed as changes in body weight at 0.1 to 100 mg/kg, po qd for 14 days; type: organism-based; parameters: dose 0.1-100 mg/kg, route oral; conditions: in vivo, 336 h
[5] = Antitumor activity against B-Raf V600E mutant harboring human A375P-F11 cells xenografted in CD1 nu/nu mouse assessed as tumor growth inhibition at 100 mg/kg, po qd for 14 days by Vernier caliper; type: functional; conditions: A375P-F11, 336 h, read-out: GI
Method in brief: (§2)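 A375P-F11 (single-cell clone of A375P selected by limiting dilution) grown as xenografts in nude mice; daily oral gavage started at ~150-200 mm3 tumors, vehicle 0.5% HPMC + 0.2% Tween-80 in water pH 8.0, 0.2 mL/20 g. Calipers twice weekly; volume = length x width² x 0.5; mean volume, n=7-8 mice/group. Complete regression = >93% volume decrease for ≥1 week.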

A375P-F11 = assay: Antitumor activity against B-Raf V600E mutant harboring human A375P-F11 cells xenografted in po dosed CD1 nu/nu mouse assessed as tumor growth inhibition administered qd for 14 days by Vernier caliper; type: functional, organism-based; method in brief: as §2
TGF-beta receptor type-1 = target: T1, TGF-beta receptor type-1 (Homo sapiens, UniProt P36897); assay: Inhibition of Alk5 in TGF-beta-stimulated human HepG2 cells assessed as decrease in Smad2 phosphorylation treated for 45 mins prior to TGF-beta stimulation measured after 60 mins by odyssey blot scanner analysis; type: cell-based
T1 sequence (P36897 whole entry): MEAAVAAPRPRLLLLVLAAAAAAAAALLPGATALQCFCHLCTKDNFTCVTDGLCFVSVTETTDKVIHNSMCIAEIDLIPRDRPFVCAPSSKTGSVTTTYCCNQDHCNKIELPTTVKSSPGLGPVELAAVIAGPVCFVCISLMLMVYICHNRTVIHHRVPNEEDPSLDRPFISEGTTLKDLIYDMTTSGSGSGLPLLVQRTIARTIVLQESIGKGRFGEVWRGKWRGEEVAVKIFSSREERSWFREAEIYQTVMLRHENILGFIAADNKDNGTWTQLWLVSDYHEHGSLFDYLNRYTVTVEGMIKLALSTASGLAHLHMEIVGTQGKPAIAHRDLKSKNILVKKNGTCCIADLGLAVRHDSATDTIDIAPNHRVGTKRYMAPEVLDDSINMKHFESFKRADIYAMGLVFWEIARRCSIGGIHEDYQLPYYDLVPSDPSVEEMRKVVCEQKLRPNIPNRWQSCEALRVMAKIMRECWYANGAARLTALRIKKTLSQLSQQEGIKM
Method in brief: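 HepG2 cells seeded at 500,000 cells/well, adhered overnight at 37°C/5% CO2 in BME+10% serum; compound added in serum-free medium for 45 min, then stimulated with 1 ng/ml TGF-β for 60 min.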

HFF = assay: Inhibition of proliferation of human HFF cells harboring wild type B-Raf; type: cell-based
COLO 205 = assay: Inhibition of human COLO205 cell proliferation; type: functional, cell-based
Canis familiaris = assay: Dose-normalized AUC in po dosed dog; type: ADME, organism-based, Canis lupus familiaris; conditions: in vivo
Rattus norvegicus = assay: Dose-normalized AUC in po dosed rat; type: ADME, organism-based; conditions: in vivo
[6] = Blood clearance in iv dosed dog; type: ADME, organism-based, Canis lupus familiaris
[7] = Blood clearance in iv dosed rat; type: ADME, organism-based
SK-MEL-28 = assay: Inhibition of B-Raf V600E mutant-driven SK-MEL-28 cell proliferation after 72 hrs by CellTiter-Glo luminescent assay; type: functional, cell-based; conditions: Homo sapiens, SK-MEL-28, 72 h
[8] = Oral bioavailability in monkey; type: ADME, organism-based, Macaca mulatta; conditions: rhesus monkey, in vivo
[9] = Oral bioavailability in dog; type: ADME, organism-based, Canis lupus familiaris; conditions: in vivo
Rhesus monkey = assay: Dose-normalized AUC in po dosed monkey; type: ADME, organism-based, Macaca mulatta; conditions: in vivo
[10] = Oral bioavailability in rat; type: ADME, organism-based; conditions: in vivo
[11] = Blood clearance in iv dosed monkey; type: ADME, organism-based, Macaca mulatta; conditions: rhesus monkey
[12] = Intrinsic clearance in dog liver microsome at 10 uM after 30 mins by LC/MS analysis; type: ADME, Canis lupus familiaris; conditions: microsomes, 0.5 h
[13] = Intrinsic clearance in monkey liver microsome; type: ADME, Macaca mulatta; conditions: rhesus monkey, microsomes
Liver microsomes = assay: Intrinsic clearance in rat liver microsome; type: ADME
[14] = target: T2, Serine/threonine-protein kinase B-raf (Homo sapiens, UniProt P15056, V600E); assay: Inhibition of B-Raf V600E mutant in human SK-MEL-28 cells assessed as decrease in ERK phosphorylation incubated for 1 hr by immunoassay; type: cell-based
[15] = target: T2, Serine/threonine-protein kinase B-raf; assay: Inhibition of N-terminal His tagged B-Raf V600E mutant (unknown origin) expressed in baculovirus infected insect cells co-expressing CDC37 assessed as decrease in biotinylated-MEK protein phosphorylation by AlphaScreen assay

T2 sequence (P15056 2-766 V600E limits assumed): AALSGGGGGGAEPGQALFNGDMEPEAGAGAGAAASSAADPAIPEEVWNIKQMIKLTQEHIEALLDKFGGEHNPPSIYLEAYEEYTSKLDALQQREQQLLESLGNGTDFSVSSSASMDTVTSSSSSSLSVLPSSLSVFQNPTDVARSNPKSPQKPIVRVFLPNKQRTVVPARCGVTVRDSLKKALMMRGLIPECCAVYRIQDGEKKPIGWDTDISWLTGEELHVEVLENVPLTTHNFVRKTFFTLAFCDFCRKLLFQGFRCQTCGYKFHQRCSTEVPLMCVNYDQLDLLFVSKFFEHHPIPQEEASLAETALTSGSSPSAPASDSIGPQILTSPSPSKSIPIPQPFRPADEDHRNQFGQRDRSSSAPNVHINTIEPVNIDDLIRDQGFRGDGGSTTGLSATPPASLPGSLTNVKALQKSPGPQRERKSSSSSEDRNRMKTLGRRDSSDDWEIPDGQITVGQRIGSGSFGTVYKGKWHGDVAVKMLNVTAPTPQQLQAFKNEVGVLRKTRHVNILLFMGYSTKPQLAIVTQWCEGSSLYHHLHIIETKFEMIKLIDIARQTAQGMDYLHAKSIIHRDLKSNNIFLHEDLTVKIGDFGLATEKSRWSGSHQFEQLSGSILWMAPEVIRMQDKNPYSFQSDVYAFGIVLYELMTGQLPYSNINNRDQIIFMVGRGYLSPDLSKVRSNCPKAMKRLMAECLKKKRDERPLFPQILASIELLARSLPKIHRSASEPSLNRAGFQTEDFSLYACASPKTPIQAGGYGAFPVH

## CC(C)(C)c1nc(-c2cccc(NS(=O)(=O)c3c(F)cccc3F)c2F)c(-c2ccnc(N)n2)s1 [DABRAFENIB]
Mus musculus [1]
  inhibition: Dose-dependent effect
Mus musculus [2]
  inhibition: inactive
Mus musculus [3]
  inhibition in vivo at 3 mg/kg: > 50%
Mus musculus [4]
  Activity: Non-toxic
[5]
  inhibition in vivo at 100 mg/kg: 50%
A375P-F11
  growth inhibition (GI): Dose-dependent effect
TGF-beta receptor type-1
  IC50: 3700 nM
HFF
  IC50: 3000 nM
COLO 205
  IC50: 7 nM
Canis familiaris
  AUC/dose: 3754 ng·h/mL/mg/kg
Rattus norvegicus
  AUC/dose: 729 ng·h/mL/mg/kg
[6]
  clearance: 4 mL/min/kg
[7]
  clearance: 18 mL/min/kg
SK-MEL-28
  IC50: 3 nM

## CC(C)c1nc(-c2cccc(NS(=O)(=O)c3c(F)cccc3F)c2F)c(-c2ccnc(Nc3ccc(N4CCOCC4)nc3)n2)s1
[8]
  bioavailability: 5%
[9]
  bioavailability: 10%
Rhesus monkey
  AUC/dose: 23 ng·h/mL/mg/kg
[10]
  bioavailability: 85%
Canis familiaris
  AUC/dose: 42 ng·h/mL/mg/kg
[11]
  clearance: 39 mL/min/kg
Rattus norvegicus
  AUC/dose: 1748 ng·h/mL/mg/kg
[6]
  clearance: 38 mL/min/kg
[7]
  clearance: 9 mL/min/kg
[12]
  CLH: 53 mL/min/g
[13]
  CLH: 8 mL/min/g
Liver microsomes
  CLH: 9 mL/min/g
SK-MEL-28
  IC50: 48 nM
[14]
  IC50: 23 nM
[15]
  IC50: 3.8 nM

## CC(C)c1nc(-c2cccc(NS(=O)(=O)c3cccc(F)c3)c2)c(-c2ccnc(NCC(N)=O)n2)s1
Rattus norvegicus
  AUC/dose: 6 ng·h/mL/mg/kg
[14]
  IC50: 26 nM
[15]
  IC50: 11 nM

## CC(C)c1nc(-c2cccc(NS(=O)(=O)c3cccc(F)c3)c2)c(-c2ccnc(NC3CC3)n2)s1
Rattus norvegicus
  AUC/dose: 16 ng·h/mL/mg/kg
[14]
  IC50: 28 nM
[15]
  IC50: 32 nM

## CC(C)(C)c1nc(-c2ccc(F)c(NS(=O)(=O)c3c(F)cccc3F)c2)c(-c2ccnc(NCCS(C)(=O)=O)n2)s1
Rattus norvegicus
  AUC/dose: 1373 ng·h/mL/mg/kg
[14]
  IC50: 11 nM
[15]
  IC50: 13 nM

## CC(C)c1nc(-c2ccc(F)c(NS(=O)(=O)c3c(F)cccc3F)c2)c(-c2ccnc(NCCS(C)(=O)=O)n2)s1
Canis familiaris
  AUC/dose: 43 ng·h/mL/mg/kg
Rattus norvegicus
  AUC/dose: 1024 ng·h/mL/mg/kg
[14]
  IC50: 51 nM
[15]
  IC50: 13 nM

## CC(C)(C)c1nc(-c2cccc(NS(=O)(=O)c3cc(F)ccc3F)c2)c(-c2ccnc(N)n2)s1
Rattus norvegicus
  AUC/dose: 27 ng·h/mL/mg/kg
[14]
  IC50: 7 nM
[15]
  IC50: 8 nM

## CC(C)c1nc(-c2cccc(NS(=O)(=O)c3c(F)cccc3F)c2)c(-c2ccnc(NCCS(C)(=O)=O)n2)s1
Rattus norvegicus
  AUC/dose: 34 ng·h/mL/mg/kg
[14]
  IC50: 4 nM
[15]
  IC50: 1 nM

## CC(C)c1nc(-c2ccc(F)c(NS(=O)(=O)c3cccc(F)c3)c2)c(-c2ccnc(N)n2)s1
[14]
  IC50: 2560 nM
[15]
  IC50: 536 nM

## CC(C)c1nc(-c2cccc(NS(=O)(=O)c3cccc(F)c3)c2)c(-c2ccnc(NCCCN(C)C)n2)s1
[14]
  IC50: 73 nM
[15]
  IC50: 28 nM

## CC(C)c1nc(-c2cccc(NS(=O)(=O)c3c(F)cccc3F)c2)c(-c2ccnc(N)n2)s1
Rattus norvegicus
  AUC/dose: 23 ng·h/mL/mg/kg
[14]
  IC50: 78 nM
[15]
  IC50: 40 nM

## CC(C)c1nc(-c2cccc(NS(=O)(=O)c3c(F)cccc3F)c2F)c(-c2ccnc(NCCS(C)(=O)=O)n2)s1
Canis familiaris
  AUC/dose: 68 ng·h/mL/mg/kg
Rattus norvegicus
  AUC/dose: 125 ng·h/mL/mg/kg
[14]
  IC50: 7 nM
[15]
  IC50: 0.3 nM

From ChEMBL document CHEMBL2331286 (ACS Med Chem Lett, 2013)
